Data from ChEMBL document CHEMBL3612004, “Primaquine-pyrimidine hybrids: synthesis and dual-stage antiplasmodial activity” (Eur J Med Chem, 2015).
The source made the active and inactive calls. No cut-off for these calls is given here.

Legend:
[1] = Cytotoxicity against human HuH7 cells assessed as effect on cell proliferation at 1 to 10 uM by Alamar Blue assay; assay type: cell-based; details: huh-7, 10 µM
Method in brief: (§1)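 Huh-7 viability was measured by Alamar Blue in parallel with the 48 h sporozoite infection assay, in RPMI 1640/10% FBS/HEPES medium at 37 °C and 5% CO2. The initial screen tested each compound at […], scoring cell confluence and proliferation.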

[2] = tested on: Plasmodium falciparum; assay: Antiplasmodial activity against blood stage of chloroquine-sensitive Plasmodium falciparum NF54 by parasite lactate dehydrogenase assay; assay type: functional, organism-based
Method in brief: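 Asexual P. falciparum was kept in continuous culture (modified Trager–Jensen) and read out by parasite lactate dehydrogenase. DMSO stocks were 20 mg/ml, tested as suspensions and diluted 2-fold in complete medium to 10 concentrations. Chloroquine and artesunate served as references. IC50 came from non-linear dose–response fitting; values are the mean of three observations.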

[3] = tested on: Plasmodium berghei; assay: Antiplasmodial activity against liver-stage of Plasmodium berghei expressing firefly luciferase infected in human Huh-7 cells after 48 hrs by bioluminescence assay; assay type: functional, organism-based; details: Huh-7, Liver
Method in brief: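 Huh-7 hepatoma cells were grown in RPMI 1640 with 10% FBS, NEAA, glutamine and 10 mM HEPES pH 7, at 37 °C and 5% CO2, and seeded at 1.0 × 10^4 per well the day before. Compound medium went on about 1 h before fresh A. stephensi sporozoites of firefly-luciferase P. berghei, followed by centrifugation at 1700 g for 5 min. Luminescence was read 48 h post-infection, and IC50 came from dose–response.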

[4] = Selectivity index, ratio of CC50 for human HuH7 cells to IC50 for liver-stage of Plasmodium berghei expressing firefly luciferase infected in human Huh-7 cells; assay type: functional
[5] = tested on: Plasmodium berghei; assay: Ratio of primaquine IC50 to compound IC50 for liver-stage of Plasmodium berghei expressing firefly luciferase infected in human Huh-7 cells; assay type: functional
[6] = Cytotoxicity against human HuH7 cells assessed as cell viability by Alamar Blue assay; assay type: cell-based, Huh-7; method in brief: as §1
[7] = tested on: Plasmodium berghei; assay: Antiplasmodial activity against Plasmodium berghei ANKA expressing luciferase infected in C57Bl/6J mouse assessed as reduction of liver parasite load at 50 mg/kg, po administered 8 hrs prior to parasite infection measured after 24 hrs; assay type: functional, organism-based; details: in the assay text read “measured after 47 hrs” for “measured after 24 hrs”
Method in brief: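 C57Bl/6J mice were inoculated intravenously with 5 × 10^3 luciferase-expressing P. berghei ANKA sporozoites from A. stephensi salivary glands. Drug was given at 50 mg/kg by oral gavage as a sunflower-oil suspension from a DMSO stock, 8 h before, at, and 24 h after infection; controls got vehicle. Livers were homogenized in guanidine thiocyanate denaturing solution 47 h post-infection to quantify parasite load.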

SMILES	Activity [1]	IC50 [2]	IC50 [3]	Ratio CC50/IC50 [4]	Ratio IC50 [5]	CC50 [6]	Activity [7]
CCOC(=O)c1c(C)nc(NCCCC(C)Nc2cc(OC)cc3cccnc23)nc1-c1ccc(F)cc1 (stereo unspecified)	Non-toxic	3430 nM	–	–	–	–	–
COc1cc(NC(C)CCCN)c2ncccc2c1 (stereo unspecified) [PRIMAQUINE]	–	892 nM	8430 nM	–	–	–	–
COC(=O)c1c(C)nc(NCCCC(C)Nc2cc(OC)cc3cccnc23)nc1C (stereo unspecified)	Non-toxic	2000 nM	–	–	–	–	–
CCOC(=O)c1c(C)nc(NCCCC(C)Nc2cc(OC)cc3cccnc23)nc1-c1ccccc1 (stereo unspecified)	Non-toxic	4320 nM	1260 nM	>79.3	6.7	> 100000 nM	–
COc1cc(NC(C)CCCNc2nc(C)c(C(=O)OC(C)C)c(-c3ccc([N+](=O)[O-])cc3)n2)c2ncccc2c1 (stereo unspecified)	Non-toxic	1930 nM	–	–	–	–	–
O=C1C(O)=C([C@H]2CC[C@H](c3ccc(Cl)cc3)CC2)C(=O)c2ccccc21 [ATOVAQUONE]	–	–	1.8 nM	–	–	–	–
COc1cc(NC(C)CCCNc2nc(C)c(C(=O)OC(C)C)c(-c3ccccc3[N+](=O)[O-])n2)c2ncccc2c1 (stereo unspecified)	Non-toxic	2790 nM	–	–	–	–	–
COc1cc(NC(C)CCCNc2nc(C)c(C(=O)OC(C)C)c(-c3cccc([N+](=O)[O-])c3)n2)c2ncccc2c1 (stereo unspecified)	Non-toxic	2670 nM	1500 nM	>66.6	–	> 100000 nM	inactive
C[C@H]1[C@H](OC(=O)CCC(=O)O)O[C@@H]2O[C@@]3(C)CC[C@H]4[C@H](C)CC[C@@H]1[C@@]24OO3 [ARTESUNATE]	–	4.4 nM	–	–	–	–	–
CCOC(=O)c1c(C)nc(NCCCC(C)Nc2cc(OC)cc3cccnc23)nc1-c1ccc(OC)cc1 (stereo unspecified)	Non-toxic	3280 nM	1570 nM	>63.6	–	> 100000 nM	–
CCOC(=O)c1c(C)nc(NCCCC(C)Nc2cc(OC)cc3cccnc23)nc1C (stereo unspecified)	Non-toxic	3780 nM	1860 nM	32.6	–	61000 nM	–
COc1cc(NC(C)CCCNc2nc(C)c(C(=O)OC(C)C)c(-c3ccccc3)n2)c2ncccc2c1 (stereo unspecified)	Non-toxic	4800 nM	–	–	–	–	–
